# Measurements pooled from the literature.
# Effect on: enzyme activity
# Action: inhibitor
# LCK: Tyrosine-protein kinase Lck (LCK, Homo sapiens, UniProt P06239)
SMILES,target,technique,concentration,remaining activity [%]
Cc1ccc(NC(=O)c2ccc(C)c(C(F)(F)F)c2)cc1C#Cc1nn(C2CCC(O)CC2)c2ncnc(N)c12 (stereo not drawn),LCK,,10 µM,0
C[S+]([O-])c1ccc(-c2nc(-c3ccncc3)c(-c3ccc(F)cc3)[nH]2)cc1 (stereo not drawn),LCK,,0.5 µM,95
CCCOc1ccc(OC)c(F)c1C(=O)c1ccc(C(=O)N[C@@H]2CNC[C@H]2NC(=O)c2ccc3[nH]ncc3c2)cc1,"Tyrosine-protein kinase Lck, phosphorylated (LCK, Homo sapiens, UniProt P06239)",,10 µM,18
COc1cc(Nc2cnc(C#N)c(O[C@H](C)CN(C)C)n2)ncc1-c1cnn(C)c1,LCK,radiometric,1 µM,60
O=C1Nc2ccc(Cl)cc2C1=Cc1cc(Cl)c(O)c(Cl)c1,LCK,,0.5 µM,88.2
CCN(CC)c1ccc(C2=NNC(=O)CC2C)cc1[N+](=O)[O-] (stereo not drawn),LCK,,10 µM,118
O=C(Nc1cnn(-c2csc(C(=O)NC3COC3)c2)c1)Nc1c(F)cccc1Cl,LCK,,5 µM,94.2
COc1cc2c(N3CCN(C(=O)Nc4ccc(OC(C)C)cc4)CC3)ncnc2cc1OCCCN1CCCCC1,LCK,,0.5 µM,87.1
Nc1nc(Nc2ccccc2)sc1C(=O)c1c(F)cccc1F,LCK,,10 µM,49
Nc1ncnc2occ(-c3ccc(NC(=O)Nc4cc(C(F)(F)F)ccc4F)cc3)c12,LCK,,20 µM,0.1
CC(C)(C)c1nc2c(s1)c1nc(N)ncc1c1ccc(NS(=O)(=O)c3c(F)cccc3F)c(F)c12,LCK,radiometric,1 µM,80
O=c1c2ccccc2[nH]c(=S)n1CCN1CCC(=C(c2ccc(F)cc2)c2ccc(F)cc2)CC1,LCK,,0.5 µM,99.5
Cc1ccc(NC(=O)c2ccc(CN3CCN(C)CC3)cc2)cc1Nc1nccc(-c2cncc(-c3oncc3C)c2)n1,LCK,,0.5 µM,≤ 50
Cc1cnc(NC2CCOCC2)nc1-n1cnc(C(=O)NC(CN)c2cc(F)cc(Cl)c2)c1 (stereo not drawn),LCK,radiometric,1 µM,100
O=C1NC(=O)c2cc(Nc3ccc(F)cc3)c(Nc3ccc(F)cc3)cc21,LCK,,0.5 µM,98.4
CC(C)(C)C(=O)c1sc(NC2CCCCC2)nc1N,LCK,,10 µM,85
COc1cc(Cl)c(C(=O)N[C@@H](CN[C@H]2CC[C@@H](N)CC2)Cc2ccc(C#N)cc2)cc1-c1ccc(CN[C@H](C)c2ccc(C)cc2)o1,LCK,,1 µM,75
Cn1c(=O)n(-c2ccc(C(C)(C)C#N)cc2)c2c3cc(-c4cnc5ccccc5c4)ccc3ncc21,LCK,,10 µM,54
CCN(CC)CCNC(=O)c1c(C)[nH]c(/C=C2\C(=O)Nc3ccc(Cl)cc32)c1C,LCK,,0.5 µM,11.8
Oc1cccc(-c2nc(N3CCOCC3)c3oc4ncccc4c3n2)c1,LCK,,10 µM,85
Cc1[nH]c(/C=C2\C(=O)Nc3ccc(F)cc32)c(C)c1C(=O)N[C@H]1CCN(C(=O)N(C)C)C1,LCK,,0.1 µM,87
